Compound activity as filed in PubChem.
bIAP activator: intestinal alkaline phosphatase (bovine) activation | purified bovine IAP, CDP-star luminescence, 30 min; stronger effect = higher value; fold of DMSO-control signal, blank-subtracted | activation factor at 20 µM | hit rate 0.17% among 200,000;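 active = activation factor of 2 or more at 20 µM, a signal rise over negative controls twice the positive control's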
mIAP inh: mouse IAP inhibition. purified mouse IAP, CDP-Star luminescence, 30 min. inhibition, % at 10 µM. AID 2806. hit rate 0.2% among 330,000;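 active = inhibition of at least 40% at 10 µM in the primary screen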
mIAP activ: increases mouse intestinal alkaline phosphatase activity; muIAP, CDP-Star luminescence, 30 min; stronger effect = higher value; 1 = vehicle-only enzyme signal, 0 = enzyme-free wells; activation factor at 10 µM; hit rate 0.24% among 330,000; AID 2805;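 active = activation factor of at least 2 at 20 µM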
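Assay system: mouse IAP enzyme; Reagent: CDP-Star chemiluminescent phosphatase substrate; Compound: DMSO-dissolved test compounds; Incubation: 30 min, room temperature; Technique: luminescence from enzymatic CDP-Star hydrolysis; Controls: DMSO-only wells and no-enzyme negative control.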
bIAP inhibitor: intestinal alkaline phosphatase (bovine) inhibition; AID 1019; inhibition, % at 20 µM; 190,000 tested, under 10 active; purified bovine IAP, CDP-star luminescence, 30 min;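 active = over 50% inhibition of intestinal alkaline phosphatase at 20 µM in the single-dose screen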
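Assay system: bovine IAP enzyme; medium: DEA buffer 100 mM, pH 9.8, with MgCl2 1.0 mM, ZnCl2 0.02 mM; doses: 20 µM single dose; incubation: enzyme reaction for 30 min at room temperature; detection: CDP-star luminescence signal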
hIAP inh: blocks human intestinal alkaline phosphatase; P09923; purified IAP, CDP-Star luminescence, 30 min; inhibition, % at 10 µM; hit rate 0.12% among 330,000;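 active = inhibition reaching a set limit with compound at 10 µM in the primary screen, cut at about 35% in these data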
Target sequence (P09923 whole entry, looked up): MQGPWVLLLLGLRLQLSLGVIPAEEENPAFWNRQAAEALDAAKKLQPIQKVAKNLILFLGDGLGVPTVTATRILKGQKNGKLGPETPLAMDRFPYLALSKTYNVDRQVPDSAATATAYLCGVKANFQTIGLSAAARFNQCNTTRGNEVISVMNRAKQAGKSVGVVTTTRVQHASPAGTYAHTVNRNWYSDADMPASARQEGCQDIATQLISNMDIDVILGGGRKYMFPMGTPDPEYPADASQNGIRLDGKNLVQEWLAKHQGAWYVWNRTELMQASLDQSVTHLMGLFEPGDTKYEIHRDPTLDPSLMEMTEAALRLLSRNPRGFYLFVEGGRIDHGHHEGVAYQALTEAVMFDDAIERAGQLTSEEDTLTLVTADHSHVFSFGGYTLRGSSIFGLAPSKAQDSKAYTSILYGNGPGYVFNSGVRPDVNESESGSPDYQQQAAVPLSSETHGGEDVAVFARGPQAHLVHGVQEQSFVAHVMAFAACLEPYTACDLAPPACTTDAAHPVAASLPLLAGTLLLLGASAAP
hIAP activ: human IAP activation | activation factor at 10 µM | AID 2524 | purified human IAP, CDP-Star luminescence, 30 min; stronger effect = higher value; 1 = vehicle-only enzyme, 0 = enzyme-free background | hit rate 0.16% among 330,000 | P09923;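 active = activation factor of the enzyme at least 2-fold when tested at 20 µM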
Of the large screens only hits and unclear results are named; the others gave an inactive call. Rows were chosen to be rich in hits. Some 0.77% of all compounds tested hit in one or more screens of this group.

O=C(Nc1nc(-c2ccco2)c(-c2ccco2)s1)c1cnccn1	mIAP inh 44 (no result: bIAP activator, bIAP inhibitor)
COc1ccc(N=C2NC(=O)/C(=C\C=C\c3ccco3)S2)cc1	none
CCN(CC)S(=O)(=O)c1ccc(NC(=O)CCC2CCCCC2)cc1	bIAP activator 2.3 (no result: mIAP inh, mIAP activ, hIAP inh, hIAP activ)
CCN(CC)CCC(=O)NN	none
Cc1ccc(NC(=S)NC(C)CCc2ccccc2)cc1C (centres undefined)	mIAP activ 2.5
Cc1cc(-c2csc(NC(=O)c3ccc(C#N)cc3)n2)c(C)n1Cc1ccco1	mIAP inh 41
COc1ccc(N2C3=C(CC4=C2CCCC4=O)C(=O)CCC3)cc1	mIAP inh 46
Cc1onc(-c2ccccc2)c1NC(=O)Nc1ccc(OC(F)F)cc1	mIAP activ 2 (no result: bIAP activator, bIAP inhibitor)
CCc1ccc(-c2nc(CN3CCC(C(=O)NCCc4ccc(OC)c(OC)c4)CC3)c(C)o2)cc1	bIAP activator 2.1
CCOc1ccc(CN2CCN(Cc3cc4c(cc3Cl)OCO4)CC2CCO)cc1 (centres undefined)	none (no result: bIAP activator, bIAP inhibitor)
CC(C)(C)CC(C)(C)NC(=S)Nc1ccc(S(=O)(=O)N2CCOCC2)cc1	mIAP activ 2.2
CC(C)COc1ccc(CNC(=S)Nc2ccccc2)cc1Cl	mIAP activ 2.5 (no result: bIAP activator, bIAP inhibitor)
CS(=O)(=O)Nc1cccc(C2=NN(C(=O)CCCC(=O)O)C(c3cccs3)C2)c1 (centres undefined)	none (no result: bIAP activator, bIAP inhibitor)
Cc1noc(-c2ccccc2)c1NC(=O)Nc1ccccc1	none (no result: bIAP activator, bIAP inhibitor)
Cc1ccc(NC(=O)CSc2nc3[nH]ncc3c(=O)[nH]2)c(C)c1	none
S=C(NCCNCc1ccccc1)NC1CCCCC1	mIAP activ 2.1
Cc1ccc(S(=O)(=O)NC(C(=O)Oc2cc3oc(=O)cc(C)c3cc2Cl)C(C)C)cc1 (centres undefined)	none
C/C(=N\NC(=O)C1CCCC1)c1ccc(Cl)c(Cl)c1	mIAP inh 63 (no result: bIAP activator, bIAP inhibitor)
O=c1cc(-c2ccc(O)cc2)oc2c1ccc1ccccc12	none (no result: bIAP activator, bIAP inhibitor)
Cc1cccc([C@@H]2[C@@H]3C(=O)N(Cc4ccccc4)C(=O)[C@@H]3[C@]3(C)C(=O)N(c4ccc(C(F)(F)F)cc4)C(=O)N23)c1	mIAP inh 41 (no result: bIAP activator, bIAP inhibitor)
CCN(CC)c1ccc2cc(-c3nc4ccccc4n3C)c(=O)oc2c1	bIAP activator 2.6 (no result: mIAP inh, mIAP activ, hIAP inh, hIAP activ)
COC(=O)c1cccc(NC(=S)NCCC2=CCCCC2)c1	none
COc1cc(NC(=O)CSCc2cnn(-c3ccccc3)c2-n2cccc2)cc(OC)c1	bIAP activator 4.1
CC(NC(=O)c1cc2cc(F)ccc2[nH]1)c1ccccc1 (centres undefined)	none (no result: bIAP activator, bIAP inhibitor)
CCN(CC)c1ccc2cc(-c3nc4ccccc4[nH]3)c(=O)oc2c1	none
CC/C=C(\NC(C)=O)c1ccccc1	none (no result: bIAP activator, bIAP inhibitor)
COc1cccc(-c2csc(NC(=O)C3CC3)n2)c1	none
CCCCCCC(C)NC(=S)Nc1cc(S(=O)(=O)N(C)C)ccc1C (centres undefined)	mIAP activ 4.8
C[C@H](CO)N1C[C@H](C)[C@@H](CN(C)C(=O)Nc2ccc3c(c2)OCO3)Oc2ccc(NC(=O)NC3CCCCC3)cc2C1=O	mIAP activ 2.3 (no result: bIAP activator, bIAP inhibitor)
COc1ccc(C2CC(c3ccccc3)=NN2c2ccc(C(N)=O)cc2)cc1 (centres undefined)	mIAP activ 2.8 (no result: bIAP activator, bIAP inhibitor)
O=C(O)CCC1c2cc3c4cc2OC2Oc5cc6c(cc51)C(CCC(=O)O)c1cc5c7cc1OC(O6)c1cc6cc(c1)Oc1cc(cc(C(=O)O)c1)Oc1cc8cc(c1)C(Oc1cc(c(cc1C5CCC(=O)O)C3CCC(=O)O)OC(O4)c1cc(cc(c1)Oc1cc(cc(C(=O)O)c1)O8)Oc1cc(cc(C(=O)O)c1)Oc1cc(cc2c1)Oc1cc(cc(C(=O)O)c1)O6)O7 (centres undefined)	mIAP inh 48 (no result: bIAP activator, bIAP inhibitor)
Cc1cccc(Nc2nc(-c3ccc(O)c(O)c3)cs2)n1	none (no result: bIAP activator, bIAP inhibitor)
O=C(Nc1ccc(Cl)c(Cl)c1)Nc1nc(-c2ccccc2)cs1	mIAP activ 2.11
O=C(Nc1ccc2c(c1)CCC2)Nc1ccccc1F	mIAP activ 2 (no result: bIAP activator, bIAP inhibitor)
Cc1ccc(NC(=O)Nc2cc(S(=O)(=O)N(C)C)ccc2C)cc1	mIAP activ 2.8
